Test results taken from paper PMC2752828 (Organic & biomolecular chemistry, 2008).

Target: T1, Cdc25B catalytic domain (Homo sapiens, UniProt P30305)
T1 sequence (P30305 374-551 limits assumed): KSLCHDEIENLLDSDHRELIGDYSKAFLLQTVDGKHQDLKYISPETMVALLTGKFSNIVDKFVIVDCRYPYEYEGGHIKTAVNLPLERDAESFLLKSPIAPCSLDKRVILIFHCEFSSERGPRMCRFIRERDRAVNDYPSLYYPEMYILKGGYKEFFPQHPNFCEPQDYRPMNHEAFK
Experiment: OMFP fluorescence phosphatase assay, 10-point curve
Format: biochemical
Summary of the method: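 Recombinant human Cdc25B catalytic domain incubated with test compound and O-methylfluorescein phosphate substrate for 60 min; fluorescence change read at 485 nm excitation/525 nm emission. Percent inhibition taken relative to maximum and minimum controls. IC50 fitted to four-parameter logistic model over 10 concentrations, 25 μM to 0.2 μM; two independent experiments in triplicate.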

IC50 [nM]	Structure (SMILES)
1100 ± 100	O=C1C(Cl)=C(NCCN2CCOCC2)C(=O)c2c(Cl)ccnc21 [WDP1079, 4,7-Dichloro-6-(2-morpholin-4-yl-ethylamino)quinoline-5,8-dione]
5300 ± 600	COc1ccnc2c1C(=O)C(NCCN1CCOCC1)=C(F)C2=O [WDP1149, 7-Fluoro-4-methoxy-6-(2-morpholin-4-yl-ethylamino)quinoline-5,8-dione]
500 ± 100	O=C1C(Cl)=C(NCCN2CCOCC2)C(=O)c2nccnc21 [WDP1263, 6-Chloro-7-(2-morpholin-4-yl-ethylamino)quinoxaline-5,8-dione]
